Results: ChEMBL document CHEMBL3739334, “Spiroindole Alkaloids and Spiroditerpenoids from Aspergillus duricaulis and Their Potential Neuroprotective Effects” (J Nat Prod, 2015)

Legend:
[1] = biological target: T1, Amyloid-beta precursor protein (Homo sapiens, UniProt P05067); assay: Inhibition of amyloid beta (1 to 42 residues) (unknown origin) aggregation after 24 hrs by thioflavin T assay
Method in brief: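 Aβ1−42 was dissolved in DMSO as a 1 mg/mL stock, then incubated at 20 μM with a range of sample concentrations for 24 h at 37 °C. Thioflavin T was added to 3 μM, and fluorescence was read 30 min later (ex 442 nm, em 485 nm). Aβ alone served as control. Run in triplicate; IC50 is the mean.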

[2] = biological target: T1, Amyloid-beta precursor protein; assay: Inhibition of amyloid beta (1 to 42 residues) (unknown origin) aggregation at 100 uM after 24 hrs by thioflavin T assay
[3] = Cytotoxicity against rat PC12 cells; type: cell-based; settings: pc-12

T1 sequence (P05067 whole entry, the tested form may be a part): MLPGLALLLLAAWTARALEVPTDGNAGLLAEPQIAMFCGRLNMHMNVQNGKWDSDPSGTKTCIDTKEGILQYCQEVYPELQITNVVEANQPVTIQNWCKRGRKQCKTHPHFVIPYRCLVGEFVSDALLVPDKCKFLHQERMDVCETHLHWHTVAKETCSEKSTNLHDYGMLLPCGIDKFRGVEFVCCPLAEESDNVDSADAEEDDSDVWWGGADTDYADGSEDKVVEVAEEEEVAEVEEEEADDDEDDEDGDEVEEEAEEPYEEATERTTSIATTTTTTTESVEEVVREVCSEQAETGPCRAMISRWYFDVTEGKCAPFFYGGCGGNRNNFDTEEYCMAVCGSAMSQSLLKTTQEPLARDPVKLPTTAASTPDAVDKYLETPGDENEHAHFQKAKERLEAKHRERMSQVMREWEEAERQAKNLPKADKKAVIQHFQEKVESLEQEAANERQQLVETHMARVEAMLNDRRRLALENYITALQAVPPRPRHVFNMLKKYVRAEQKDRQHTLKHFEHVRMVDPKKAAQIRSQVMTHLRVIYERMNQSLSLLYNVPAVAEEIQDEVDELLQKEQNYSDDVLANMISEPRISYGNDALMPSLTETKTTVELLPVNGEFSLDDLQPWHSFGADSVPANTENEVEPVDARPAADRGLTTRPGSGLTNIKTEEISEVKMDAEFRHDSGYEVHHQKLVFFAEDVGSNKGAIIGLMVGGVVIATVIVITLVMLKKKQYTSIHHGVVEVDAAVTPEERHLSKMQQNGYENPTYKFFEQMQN

Row | Structure (SMILES) | IC50 [1] [µM] | inhibition [2] [%] | Activity [3]
1 | CC1=CC[C@@H]2[C@@]3(C)[C@@H](O)CC(=O)OC(C)(C)[C@@H]3CC[C@@]2(C)[C@]12Cc1c(c(C)c(C)oc1=O)O2 | > 300 | – | –
2 | C[C@@H]1C[C@@]23C[C@H]4C(C)(C)[C@@]5(C[C@]4(CN2C1=O)N(C)C3=O)C(=O)Nc1c5ccc2c1C=CC(C)(C)O2 | > 300 | – | –
3 | C[C@@H]1C[C@@]23C[C@H]4C(C)(C)[C@@]5(C[C@]4(CN2C1=O)NC3=O)C(=O)Nc1c5ccc2c1C=CC(C)(C)O2 | 244 | 30 | –
4 | CC1=CC[C@@H]2[C@@]3(C)C=CC(=O)OC(C)(C)[C@@H]3CC[C@@]2(C)[C@]12Cc1c(c(C)c(C)oc1=O)O2 | > 300 | – | –
5 | C[C@H]1CN2C[C@]34C[C@@]5(C(=O)Nc6c5ccc5c6OC=CC(C)(C)O5)C(C)(C)[C@@H]3C[C@@]2(C1)C(=O)N4C | 269 | 30 | –
6 | C[C@H]1CN2C[C@]34C[C@@]5(C(=O)Nc6c5ccc5c6C=CC(C)(C)O5)C(C)(C)[C@@H]3C[C@@]2(C1)C(=O)N4C | 204 | 30 | Toxic
7 | CC(=O)O[C@H]1CC(=O)OC(C)(C)[C@@H]2CC[C@]3(C)[C@H](CC=C(C)[C@@]34C[C@]3(OC(C)=C(C)C3=O)C(=O)O4)[C@@]12C | > 300 | – | –
8 | O=C(/C=C/c1ccc(O)c(O)c1)O[C@H](Cc1ccc(O)c(O)c1)C(=O)O [ROSMARINIC ACID] | 71.9 | – | –
9 | CC1(C)C=Cc2cc(C(=O)O)ccc2O1 | > 300 | – | –
10 | C[C@@H]1C[C@@]23C[C@H]4C(C)(C)[C@@]5(C[C@]4(CN2C1=O)NC3=O)C(=O)Nc1c5ccc2c1OC=CC(C)(C)O2 | > 300 | – | –
11 | C[C@@H]1C[C@@]23C[C@H]4C(C)(C)[C@@]5(C[C@]4(CN2C1=O)N(C)C3=O)C(=O)Nc1c5ccc2c1OC=CC(C)(C)O2 | > 300 | – | –
12 | CN1C(=O)[C@@]23CCC(=O)N2C[C@@]12C[C@@]1(C(=O)Nc4c1ccc1c4C=CC(C)(C)O1)C(C)(C)[C@@H]2C3 | 187 | 30 | –
